Data taken from PubChem BioAssay AID588687 (Southern Research Specialized Biocontainment Screening …, 2011).
The source made the active and inactive calls.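 How the source made its calls: active means inhibition of 30% or more at any tested concentration; inactive means the rest.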

test system: M18 aspartyl aminopeptidase (Plasmodium falciparum 3D7); experiment: P. falciparum M18 aminopeptidase activity inhibition – biochemical, QFRET fluorogenic substrate, counter-screen for PfM1 aminopeptidase inhibitor project, dose response (AID 588687); settings: recombinant PfM18AAP, H-Glu-NHMec fluorogenic cleavage; series mostly up to 100 µM; inhibition: at the top concentration
Procedure, shortened: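 System: recombinant P. falciparum PFM18AAP enzyme. Times: reaction time 90 min, room temperature. Dosing: 10 twofold doses, top 100 µM, 2% DMSO. Signal: fluorescence of released leaving group, excitation 370 nm, emission 460 nm. Also added: H-Glu-NHMec fluorogenic peptide substrate at 0.1 mM final.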

Question: With `O=C(NCc1ccc2c(c1)OCO2)C1CCN(S(=O)(=O)c2ccc(-c3cncc4ccccc34)s2)CC1` as the compound, how does the “inhibition” value read?
Answer: Its value is -43.4% (inactive).

Question: `CC[C@H](C)[C@H](NC(=O)c1ccc([N+](=O)[O-])cc1)C(=O)NCc1ccc(F)cc1` was tested. Which “inhibition” value did it give?
Answer: Its value is -5.15% (inactive).

Question: `CC[C@H](C)[C@H](NS(=O)(=O)c1ccc(Br)s1)C(=O)O` was tested. Which “inhibition” value did it give?
Answer: The value was -0.95% (inactive).

Question: Which “inhibition” value does the source give for `COc1ccc(-c2ccc(S(=O)(=O)N3CCC(C(=O)NCc4ccc5c(c4)OCO5)CC3)s2)cc1` here?
Answer: The value was -48% (inactive).

Question: Which “inhibition” value does the source give for `O=C(NCc1ccc2c(c1)OCO2)C1CCN(S(=O)(=O)c2ccc(-c3ccccc3)s2)CC1` here?
Answer: Its value is 8.21% (inactive).

Question: How did the “inhibition” value turn out when `CN(C)c1ccc(CNC(=O)C2CCN(S(=O)(=O)c3ccc(Br)s3)CC2)cc1` was run?
Answer: The value was 19.9% (inactive).

Question: How did the “inhibition” value turn out when `CC[C@H](C)[C@H](NC(=O)c1ccc(C(C)(C)C)cc1)C(=O)NCc1ccc(C(F)(F)F)cc1` was run?
Answer: The value was -25.8% (inactive).

Question: With `CC[C@H](C)[C@H](NS(=O)(=O)c1ccc(Br)s1)C(=O)NCc1ccc(F)cc1` as the compound, how does the “inhibition” value read?
Answer: Its value is 15.1% (inactive).

Question: `CC[C@H](C)[C@H](NC(=O)c1ccc([N+](=O)[O-])cc1)C(=O)NCc1ccc(C(F)(F)F)cc1` was tested. Which “inhibition” value did it give?
Answer: The value was -4.11% (inactive).

Question: With `COc1cccc(-c2ccc(S(=O)(=O)N3CCC(C(=O)NCc4ccc5c(c4)OCO5)CC3)s2)c1` as the compound, how does the “inhibition” value read?
Answer: The value was 7.54% (inactive).

Question: How did the “inhibition” value turn out when `CC[C@H](C)[C@H](NS(=O)(=O)c1ccc(Br)s1)C(=O)NCc1ccc(C(F)(F)F)cc1` was run?
Answer: The value was -0.4% (inactive).

Question: For `O=C(NCc1ccc2c(c1)OCO2)C1CCN(S(=O)(=O)c2ccc(-c3cccc(F)c3)s2)CC1`, which “inhibition” value is on record?
Answer: The value was -10.5% (inactive).

Question: With `O=C(NCc1ccc2c(c1)OCO2)C1CCN(S(=O)(=O)c2ccc(-c3ccc(F)cc3)s2)CC1` as the compound, how does the “inhibition” value read?
Answer: The value was 16.3% (inactive).

Question: How did the “inhibition” value turn out when `CC(C)(C)c1ccc(-c2ccc(S(=O)(=O)N3CCC(C(=O)NCc4ccc5c(c4)OCO5)CC3)s2)cc1` was run?
Answer: The value was -8.7% (inactive).
